test system: not listed separately; test: Oral bioavailability in Sprague-Dawley rat at 1 mg/kg; assay type: ADME, organism-based; details: in vivo
How it was run: (§1)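 Male Sprague-Dawley rats, cassette dosing. Compounds were given as an iv bolus and as an oral suspension. Blood samples were taken at intervals up to 24 h, processed by protein precipitation and analysed by HPLC-MS/MS.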

SMILES	bioavailability [%]
O=C(O)[C@]12C[C@H]1CN(C1CC[C@]3(Cc4ccccc4Cc4ccccc43)C1)C2 (stereo partly specified)	62

molecular target: T1, 5-hydroxytryptamine receptor 2C (Homo sapiens, UniProt P28335); test: Antagonist activity at human 5HT2C receptor expressed in human SH-SY5Y cells by FLIPR assay; assay type: functional, cell-based; details: not given
T1 sequence (P28335 whole entry): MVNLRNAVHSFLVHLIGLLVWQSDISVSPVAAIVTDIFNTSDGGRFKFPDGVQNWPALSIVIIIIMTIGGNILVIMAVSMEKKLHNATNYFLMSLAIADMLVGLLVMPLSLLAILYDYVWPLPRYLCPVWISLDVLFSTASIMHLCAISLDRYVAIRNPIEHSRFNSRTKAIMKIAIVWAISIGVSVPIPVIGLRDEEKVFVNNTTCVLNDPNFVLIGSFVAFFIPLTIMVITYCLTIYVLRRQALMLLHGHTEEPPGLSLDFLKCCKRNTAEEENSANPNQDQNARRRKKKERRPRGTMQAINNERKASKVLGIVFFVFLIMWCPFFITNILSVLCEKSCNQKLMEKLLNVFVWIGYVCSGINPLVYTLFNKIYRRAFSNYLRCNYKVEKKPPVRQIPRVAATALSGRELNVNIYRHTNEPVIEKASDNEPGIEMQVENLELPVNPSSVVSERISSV

SMILES	Ki [µM]
O=C(O)C1=CCCN(C2CC[C@]3(Cc4ccccc4Cc4ccccc43)C2)C1 (single isomer, unassigned; stereoisomer 1)	0.158
O=C(O)[C@]12C[C@H]1CN(C1CC[C@]3(Cc4ccccc4Cc4ccccc43)C1)C2 (stereo partly specified)	0.0631

test system: not listed separately; test: Half life in Sprague-Dawley rat at 1 mg/kg, iv and 3 mg/kg, po; assay type: ADME, organism-based; details: in vivo; how it was run: as §1

SMILES	half-life [h]
O=C(O)C1=CCCN(C2CC[C@]3(Cc4ccccc4Cc4ccccc43)C2)C1 (single isomer, unassigned; stereoisomer 1)	2.4

molecular target: Cytochrome P450 3A4 (Homo sapiens, UniProt P08684); test: Inhibition of human CYP3A4 transfected in bactosome expression system by spectrofluorimetry; assay type: ADME; details: not given
How it was run: (§2)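 Recombinant human CYP Bactosomes (0.1 mg/mL) in 50 mM phosphate buffer, pH 7.4. Compound at 0.1-10 μM was preincubated with fluorogenic substrate for 10 min at 37 °C, and the reaction was started with an NADPH regenerating system. Metabolite fluorescence was followed for 10 min. Substrates: 1A2 ethoxyresorufin 0.5 μM; 2C9 FCA 50 μM; 2C19 BMC 10 μM; 2D6 MMC 10 μM; 3A4 DEF 1 μM or 7-BQ 25 μM. Run in triplicate.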

Chain of Cytochrome P450 3A4 (P08684 whole entry): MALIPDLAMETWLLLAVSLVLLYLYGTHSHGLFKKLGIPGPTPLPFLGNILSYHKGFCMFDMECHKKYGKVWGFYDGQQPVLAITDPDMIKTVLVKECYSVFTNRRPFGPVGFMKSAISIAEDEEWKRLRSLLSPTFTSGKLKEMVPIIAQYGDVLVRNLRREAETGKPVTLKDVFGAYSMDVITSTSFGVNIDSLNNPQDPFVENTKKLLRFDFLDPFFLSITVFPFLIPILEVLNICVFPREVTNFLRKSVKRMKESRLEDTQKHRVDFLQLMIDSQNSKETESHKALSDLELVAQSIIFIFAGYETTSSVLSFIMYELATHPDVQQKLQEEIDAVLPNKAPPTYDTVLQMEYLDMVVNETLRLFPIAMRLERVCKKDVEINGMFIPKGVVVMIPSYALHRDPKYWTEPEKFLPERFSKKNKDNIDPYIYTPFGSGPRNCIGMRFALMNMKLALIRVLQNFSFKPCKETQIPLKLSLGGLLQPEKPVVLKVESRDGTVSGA

SMILES	IC50 [µM]
O=C(O)C1=CCCN(C2CC[C@]3(Cc4ccccc4Cc4ccccc43)C2)C1 (single isomer, unassigned; stereoisomer 1)	> 10
O=C(O)[C@]12C[C@H]1CN(C1CC[C@]3(Cc4ccccc4Cc4ccccc43)C1)C2 (stereo partly specified)	> 10

test system: not listed separately; test: Blood clearance in Sprague-Dawley rat at 1 mg/kg, iv and 3 mg/kg, po; assay type: ADME, organism-based; details: whole blood; how it was run: as §1

SMILES	clearance [mL/min/kg]
O=C(O)C1=CCCN(C2CC[C@]3(Cc4ccccc4Cc4ccccc43)C2)C1 (single isomer, unassigned; stereoisomer 1)	2

molecular target: 5-hydroxytryptamine receptor 2B (Homo sapiens, UniProt P41595); test: Antagonist activity at human 5HT2B receptor expressed in human SH-SY5Y cells by FLIPR assay; details: not given
Sequence (P41595 whole entry): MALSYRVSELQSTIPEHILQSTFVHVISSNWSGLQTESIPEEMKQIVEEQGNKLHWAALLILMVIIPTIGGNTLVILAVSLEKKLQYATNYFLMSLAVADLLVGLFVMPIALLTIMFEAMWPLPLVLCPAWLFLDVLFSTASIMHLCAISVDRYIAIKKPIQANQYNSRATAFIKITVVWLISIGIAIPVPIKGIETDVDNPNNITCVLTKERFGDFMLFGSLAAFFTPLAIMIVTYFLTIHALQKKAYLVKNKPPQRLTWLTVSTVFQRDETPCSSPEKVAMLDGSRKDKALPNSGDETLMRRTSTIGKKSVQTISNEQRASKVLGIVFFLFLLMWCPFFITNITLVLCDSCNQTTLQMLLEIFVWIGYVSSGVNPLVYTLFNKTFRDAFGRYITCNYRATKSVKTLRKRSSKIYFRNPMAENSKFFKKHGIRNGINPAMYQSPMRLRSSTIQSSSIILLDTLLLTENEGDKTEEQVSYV

SMILES	Ki [µM]
O=C(O)[C@]12C[C@H]1CN(C1CC[C@]3(Cc4ccccc4Cc4ccccc43)C1)C2 (stereo partly specified)	0.398

molecular target: Histamine H1 receptor (Rattus norvegicus, UniProt P31390); test: Displacement of [3H]pyrilamine from histamine H1 receptor in Sprague-Dawley rat cortical membrane by liquid scintillation counting; details: not given
How it was run: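 Cerebral cortex membranes from male Sprague-Dawley rats (200-250 g), 150 μg/well. Incubated with 0.6 nM [3H]pyrilamine in 50 mM HEPES, pH 7.4, for 2 h at room temperature. Filtered on PEI-soaked GF/B and counted by scintillation. Nonspecific binding with 10 μM cetirizine. Ki by Cheng-Prusoff; mean of two experiments in duplicate.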

Chain of Histamine H1 receptor (Rattus norvegicus, UniProt P31390) (P31390 whole entry): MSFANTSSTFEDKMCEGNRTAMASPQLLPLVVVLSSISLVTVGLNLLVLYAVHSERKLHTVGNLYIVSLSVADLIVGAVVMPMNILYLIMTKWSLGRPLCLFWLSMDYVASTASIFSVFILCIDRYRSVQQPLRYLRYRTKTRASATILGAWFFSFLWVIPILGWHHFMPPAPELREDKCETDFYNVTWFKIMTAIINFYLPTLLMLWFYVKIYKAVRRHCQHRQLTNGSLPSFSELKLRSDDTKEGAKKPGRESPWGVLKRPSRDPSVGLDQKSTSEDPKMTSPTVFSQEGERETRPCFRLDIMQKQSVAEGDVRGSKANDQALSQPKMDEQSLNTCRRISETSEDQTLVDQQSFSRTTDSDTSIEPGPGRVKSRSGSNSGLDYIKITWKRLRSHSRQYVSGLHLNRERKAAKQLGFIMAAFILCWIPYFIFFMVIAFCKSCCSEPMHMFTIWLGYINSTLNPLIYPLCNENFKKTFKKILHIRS

SMILES	Ki [µM]
O=C(O)C1=CCCN(C2CC[C@]3(Cc4ccccc4Cc4ccccc43)C2)C1 (single isomer, unassigned; stereoisomer 1)	0.00871
O=C(O)[C@]12C[C@H]1CN(C1CC[C@]3(Cc4ccccc4Cc4ccccc43)C1)C2 (stereo partly specified)	0.00537

test system: not listed separately; test: Volume of distribution at steady state in Sprague-Dawley rat at 1 mg/kg, iv and 3 mg/kg, po; assay type: ADME, organism-based; details: in vivo, read-out: Vdss; how it was run: as §1

SMILES	Vd [L/kg]
O=C(O)C1=CCCN(C2CC[C@]3(Cc4ccccc4Cc4ccccc43)C2)C1 (single isomer, unassigned; stereoisomer 1)	0.4

test system: not listed separately; test: Fraction unbound in rat brain; assay type: ADME, tissue-based; details: not given

SMILES	fraction unbound
O=C(O)C1=CCCN(C2CC[C@]3(Cc4ccccc4Cc4ccccc43)C2)C1 (single isomer, unassigned; stereoisomer 1)	0.03
O=C(O)[C@]12C[C@H]1CN(C1CC[C@]3(Cc4ccccc4Cc4ccccc43)C1)C2 (stereo partly specified)	0.023

test system: not listed separately; test: Ratio of drug level in brain to blood in Sprague-Dawley rat at 0.5 mg/kg, iv and 1 mg/kg, po; assay type: ADME, organism-based; details: read-out: BBR
How it was run: (§3)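 Male Sprague-Dawley rats, cassette dosing, iv bolus or oral suspension. Blood and brain levels were measured by protein precipitation and HPLC-MS/MS. Brain:blood ratio was taken from AUC0-8h after oral dosing, or at 1 h after iv dosing for one compound.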

SMILES	Kp
O=C(O)[C@]12C[C@H]1CN(C1CC[C@]3(Cc4ccccc4Cc4ccccc43)C1)C2 (stereo partly specified)	2.2

test system: not listed separately; test: Fraction unbound in rat blood; assay type: ADME, tissue-based; details: not given

SMILES	fraction unbound
O=C(O)C1=CCCN(C2CC[C@]3(Cc4ccccc4Cc4ccccc43)C2)C1 (single isomer, unassigned; stereoisomer 1)	0.024
O=C(O)[C@]12C[C@H]1CN(C1CC[C@]3(Cc4ccccc4Cc4ccccc43)C1)C2 (stereo partly specified)	0.08

molecular target: 5-hydroxytryptamine receptor 2A (Homo sapiens, UniProt P28223); test: Antagonist activity at human 5HT2A receptor expressed in HEK cells assessed as inhibition of intracellular calcium accumulation by aequorin assay; assay type: functional, cell-based, HEK293; details: not given
Sequence (P28223 whole entry): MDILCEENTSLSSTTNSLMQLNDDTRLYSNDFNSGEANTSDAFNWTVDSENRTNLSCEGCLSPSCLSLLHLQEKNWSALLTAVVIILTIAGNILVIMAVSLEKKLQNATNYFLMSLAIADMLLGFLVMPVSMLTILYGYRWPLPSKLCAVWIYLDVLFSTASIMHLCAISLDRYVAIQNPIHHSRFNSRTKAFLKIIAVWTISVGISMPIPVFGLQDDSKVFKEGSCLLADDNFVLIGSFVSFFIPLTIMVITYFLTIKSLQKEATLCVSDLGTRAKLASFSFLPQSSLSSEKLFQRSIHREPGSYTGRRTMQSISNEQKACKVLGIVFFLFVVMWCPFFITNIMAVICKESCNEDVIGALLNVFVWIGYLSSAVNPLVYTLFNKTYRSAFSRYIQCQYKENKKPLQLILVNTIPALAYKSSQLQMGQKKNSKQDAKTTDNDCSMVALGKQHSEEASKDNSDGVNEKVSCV

SMILES	Ki [µM]
O=C(O)C1=CCCN(C2CC[C@]3(Cc4ccccc4Cc4ccccc43)C2)C1 (single isomer, unassigned; stereoisomer 1)	0.126
O=C(O)[C@]12C[C@H]1CN(C1CC[C@]3(Cc4ccccc4Cc4ccccc43)C1)C2 (stereo partly specified)	0.0316

molecular target: Cytochrome P450 2D6 (Homo sapiens, UniProt P10635); test: Inhibition of human CYP2D6 transfected in bactosome expression system by spectrofluorimetry; assay type: ADME; details: not given; how it was run: as §2
Sequence (P10635 whole entry): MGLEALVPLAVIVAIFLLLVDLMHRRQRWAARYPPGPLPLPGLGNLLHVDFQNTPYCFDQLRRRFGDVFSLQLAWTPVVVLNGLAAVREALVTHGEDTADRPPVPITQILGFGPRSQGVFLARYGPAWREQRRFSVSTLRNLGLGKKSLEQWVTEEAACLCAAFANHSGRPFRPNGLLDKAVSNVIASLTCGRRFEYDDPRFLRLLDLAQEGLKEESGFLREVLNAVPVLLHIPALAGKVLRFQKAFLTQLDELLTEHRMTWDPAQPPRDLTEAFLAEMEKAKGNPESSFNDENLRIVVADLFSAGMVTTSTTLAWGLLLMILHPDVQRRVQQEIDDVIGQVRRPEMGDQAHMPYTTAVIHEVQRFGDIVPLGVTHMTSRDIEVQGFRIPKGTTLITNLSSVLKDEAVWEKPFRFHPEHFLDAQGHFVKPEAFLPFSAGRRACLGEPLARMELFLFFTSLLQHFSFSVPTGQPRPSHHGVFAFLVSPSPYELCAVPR

SMILES	IC50 [µM]
O=C(O)C1=CCCN(C2CC[C@]3(Cc4ccccc4Cc4ccccc43)C2)C1 (single isomer, unassigned; stereoisomer 1)	> 10
O=C(O)[C@]12C[C@H]1CN(C1CC[C@]3(Cc4ccccc4Cc4ccccc43)C1)C2 (stereo partly specified)	> 10

test system: not listed separately; test: Oral bioavailability in Sprague-Dawley rat at 3 mg/kg; assay type: ADME, organism-based; details: in vivo; how it was run: as §1

SMILES	bioavailability [%]
O=C(O)C1=CCCN(C2CC[C@]3(Cc4ccccc4Cc4ccccc43)C2)C1 (single isomer, unassigned; stereoisomer 1)	80

molecular target: Cytochrome P450 2C9 (Homo sapiens, UniProt P11712); test: Inhibition of human CYP2C9 transfected in bactosome expression system by spectrofluorimetry; assay type: ADME; details: not given; how it was run: as §2
Sequence (P11712 whole entry): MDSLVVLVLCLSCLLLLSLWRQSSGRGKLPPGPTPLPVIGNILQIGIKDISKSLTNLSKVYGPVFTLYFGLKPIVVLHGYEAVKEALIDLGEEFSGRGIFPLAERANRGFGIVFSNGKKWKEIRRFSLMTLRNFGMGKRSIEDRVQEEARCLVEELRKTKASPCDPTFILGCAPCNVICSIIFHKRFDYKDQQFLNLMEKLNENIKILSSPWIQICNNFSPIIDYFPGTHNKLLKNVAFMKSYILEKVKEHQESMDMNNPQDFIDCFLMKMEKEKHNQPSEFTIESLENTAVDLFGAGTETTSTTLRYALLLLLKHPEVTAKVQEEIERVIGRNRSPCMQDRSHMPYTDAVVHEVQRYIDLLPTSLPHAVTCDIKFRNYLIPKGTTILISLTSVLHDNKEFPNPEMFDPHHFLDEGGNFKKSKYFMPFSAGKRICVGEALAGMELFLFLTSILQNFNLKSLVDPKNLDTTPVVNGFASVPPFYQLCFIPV

SMILES	IC50 [µM]
O=C(O)C1=CCCN(C2CC[C@]3(Cc4ccccc4Cc4ccccc43)C2)C1 (single isomer, unassigned; stereoisomer 1)	> 10
O=C(O)[C@]12C[C@H]1CN(C1CC[C@]3(Cc4ccccc4Cc4ccccc43)C1)C2 (stereo partly specified)	> 10

molecular target: T2, Cytochrome P450 1A2 (Homo sapiens, UniProt P05177); test: Inhibition of human CYP1A2 transfected in bactosome expression system by spectrofluorimetry; assay type: ADME; details: not given; how it was run: as §2
T2 sequence (P05177 whole entry): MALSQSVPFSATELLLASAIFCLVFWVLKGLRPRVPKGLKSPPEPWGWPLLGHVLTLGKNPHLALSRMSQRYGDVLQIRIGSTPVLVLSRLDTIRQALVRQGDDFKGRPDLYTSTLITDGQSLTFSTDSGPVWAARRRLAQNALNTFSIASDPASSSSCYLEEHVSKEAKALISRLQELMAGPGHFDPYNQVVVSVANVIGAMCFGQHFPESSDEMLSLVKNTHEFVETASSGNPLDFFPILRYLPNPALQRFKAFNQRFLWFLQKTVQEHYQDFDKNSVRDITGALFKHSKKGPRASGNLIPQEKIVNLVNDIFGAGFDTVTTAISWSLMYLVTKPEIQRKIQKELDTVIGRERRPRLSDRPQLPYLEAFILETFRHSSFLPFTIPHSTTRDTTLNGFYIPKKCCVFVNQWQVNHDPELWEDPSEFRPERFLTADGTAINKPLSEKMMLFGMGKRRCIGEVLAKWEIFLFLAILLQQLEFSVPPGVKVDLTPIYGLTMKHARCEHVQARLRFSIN

SMILES	IC50 [µM]
O=C(O)C1=CCCN(C2CC[C@]3(Cc4ccccc4Cc4ccccc43)C2)C1 (single isomer, unassigned; stereoisomer 1)	> 10
O=C(O)[C@]12C[C@H]1CN(C1CC[C@]3(Cc4ccccc4Cc4ccccc43)C1)C2 (stereo partly specified)	> 10

test system: not listed separately; test: Ratio of drug level in brain to blood in Sprague-Dawley rat at 1 mg/kg, iv and 3 mg/kg, po; assay type: ADME, organism-based; details: read-out: BBR; how it was run: as §3

SMILES	Kp
O=C(O)C1=CCCN(C2CC[C@]3(Cc4ccccc4Cc4ccccc43)C2)C1 (single isomer, unassigned; stereoisomer 1)	0.1

molecular target: Histamine H1 receptor (Homo sapiens, UniProt P35367); test: Antagonist activity against human histamine H1 receptor expressed in CHO cells by FLIPR assay; assay type: functional, cell-based; details: not given
Sequence (P35367 whole entry): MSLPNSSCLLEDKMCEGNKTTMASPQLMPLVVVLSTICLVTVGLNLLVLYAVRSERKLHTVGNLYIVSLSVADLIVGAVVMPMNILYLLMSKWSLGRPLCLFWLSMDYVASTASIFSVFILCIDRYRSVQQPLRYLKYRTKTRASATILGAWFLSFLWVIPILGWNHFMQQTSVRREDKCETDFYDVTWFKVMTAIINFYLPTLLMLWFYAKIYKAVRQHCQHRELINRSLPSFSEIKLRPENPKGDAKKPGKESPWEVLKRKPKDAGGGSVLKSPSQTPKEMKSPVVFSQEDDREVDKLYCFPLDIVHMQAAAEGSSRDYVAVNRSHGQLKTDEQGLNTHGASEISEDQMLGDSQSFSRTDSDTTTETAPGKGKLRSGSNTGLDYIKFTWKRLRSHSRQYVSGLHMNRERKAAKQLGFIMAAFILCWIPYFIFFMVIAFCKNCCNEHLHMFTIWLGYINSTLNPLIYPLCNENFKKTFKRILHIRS

SMILES	Ki [µM]
O=C(O)C1=CCCN(C2CC[C@]3(Cc4ccccc4Cc4ccccc43)C2)C1 (single isomer, unassigned; stereoisomer 1)	0.0251
O=C(O)[C@]12C[C@H]1CN(C1CC[C@]3(Cc4ccccc4Cc4ccccc43)C1)C2 (stereo partly specified)	0.0316

molecular target: Cytochrome P450 2C19 (Homo sapiens, UniProt P33261); test: Inhibition of human CYP2C19 transfected in bactosome expression system by spectrofluorimetry; assay type: ADME; details: not given; how it was run: as §2
Sequence (P33261 whole entry): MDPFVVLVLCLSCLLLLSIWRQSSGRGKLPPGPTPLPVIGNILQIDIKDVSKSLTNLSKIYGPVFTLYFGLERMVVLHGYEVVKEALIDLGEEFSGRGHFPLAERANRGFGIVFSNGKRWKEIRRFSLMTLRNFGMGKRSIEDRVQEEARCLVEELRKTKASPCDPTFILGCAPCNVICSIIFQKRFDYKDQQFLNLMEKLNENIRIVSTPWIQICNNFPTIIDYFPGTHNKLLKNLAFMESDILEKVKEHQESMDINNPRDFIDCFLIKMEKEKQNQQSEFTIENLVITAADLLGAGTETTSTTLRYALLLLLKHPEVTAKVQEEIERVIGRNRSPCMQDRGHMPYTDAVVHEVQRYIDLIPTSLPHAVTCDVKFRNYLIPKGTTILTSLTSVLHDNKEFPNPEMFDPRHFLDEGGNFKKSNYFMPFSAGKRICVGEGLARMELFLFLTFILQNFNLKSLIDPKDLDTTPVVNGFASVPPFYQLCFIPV

SMILES	IC50 [µM]
O=C(O)C1=CCCN(C2CC[C@]3(Cc4ccccc4Cc4ccccc43)C2)C1 (single isomer, unassigned; stereoisomer 1)	> 10
O=C(O)[C@]12C[C@H]1CN(C1CC[C@]3(Cc4ccccc4Cc4ccccc43)C1)C2 (stereo partly specified)	> 10

molecular target: 5-hydroxytryptamine receptor 2A (Rattus norvegicus, UniProt P14842); test: Displacement of [3H]ketanserin from 5HT2A receptor in Sprague-Dawley rat cortical membrane by liquid scintillation counting; details: not given
How it was run: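 Cerebral cortex membranes from male Sprague-Dawley rats (200-250 g), 50 μg/well. Incubated with 1 nM [3H]ketanserin in 50 mM Tris-HCl, 10 mM MgCl2, pH 7.4, for 1 h at 37 °C with shaking. Filtered on PEI-soaked GF/B and counted by scintillation. Nonspecific binding with 10 μM mianserin. Ki by Cheng-Prusoff; mean of two experiments in duplicate.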

Chain of 5-hydroxytryptamine receptor 2A (Rattus norvegicus, UniProt P14842) (P14842 whole entry): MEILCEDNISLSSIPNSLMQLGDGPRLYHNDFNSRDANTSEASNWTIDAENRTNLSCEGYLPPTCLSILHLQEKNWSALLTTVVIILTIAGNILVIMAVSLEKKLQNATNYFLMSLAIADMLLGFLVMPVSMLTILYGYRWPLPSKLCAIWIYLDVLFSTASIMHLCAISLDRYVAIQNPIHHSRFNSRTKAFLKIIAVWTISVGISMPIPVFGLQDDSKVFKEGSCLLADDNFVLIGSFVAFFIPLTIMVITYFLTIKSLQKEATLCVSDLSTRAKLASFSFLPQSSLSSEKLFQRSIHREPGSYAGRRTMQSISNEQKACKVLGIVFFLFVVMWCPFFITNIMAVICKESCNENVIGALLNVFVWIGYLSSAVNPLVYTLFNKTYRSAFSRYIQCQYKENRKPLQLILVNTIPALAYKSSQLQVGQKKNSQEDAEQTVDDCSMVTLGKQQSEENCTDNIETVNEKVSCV

SMILES	Ki [µM]
O=C(O)C1=CCCN(C2CC[C@]3(Cc4ccccc4Cc4ccccc43)C2)C1 (single isomer, unassigned; stereoisomer 1)	0.117
O=C(O)[C@]12C[C@H]1CN(C1CC[C@]3(Cc4ccccc4Cc4ccccc43)C1)C2 (stereo partly specified)	0.0692

test system: not listed separately; test: Blood clearance in Sprague-Dawley rat at 0.5 mg/kg, iv and 1 mg/kg, po; assay type: ADME, organism-based; details: whole blood; how it was run: as §1

SMILES	clearance [mL/min/kg]
O=C(O)[C@]12C[C@H]1CN(C1CC[C@]3(Cc4ccccc4Cc4ccccc43)C1)C2 (stereo partly specified)	5

test system: not listed separately; test: Volume of distribution at steady state in Sprague-Dawley rat at 0.5 mg/kg, iv and 1 mg/kg, po; assay type: ADME, organism-based; details: in vivo, read-out: Vdss; how it was run: as §1

SMILES	Vd [L/kg]
O=C(O)[C@]12C[C@H]1CN(C1CC[C@]3(Cc4ccccc4Cc4ccccc43)C1)C2 (stereo partly specified)	2.4

molecular target: Voltage-gated inwardly rectifying potassium channel KCNH2 (Homo sapiens, UniProt Q12809); test: Displacement of [3H]dofetilide from human ERG by scintillation proximity assay; details: not given

SMILES	IC50 [µM]
O=C(O)[C@]12C[C@H]1CN(C1CC[C@]3(Cc4ccccc4Cc4ccccc43)C1)C2 (stereo partly specified)	> 39.8

test system: not listed separately; test: Half life in Sprague-Dawley rat at 0.5 mg/kg, iv and 1 mg/kg, po; assay type: ADME, organism-based; details: in vivo; how it was run: as §1

SMILES	half-life [h]
O=C(O)[C@]12C[C@H]1CN(C1CC[C@]3(Cc4ccccc4Cc4ccccc43)C1)C2 (stereo partly specified)	5.3
